Active and inactive are the calls of the source. The calls are words filed in the database; no cut-off is given here.
Experiments:
MDA-MB-231 [1] = assay: Antiproliferative activity against human MDA-MB-231 cells expressing p53 R280K mutant assessed as inhibition of cell growth at 10 to 50 uM incubated for 24 to 72 hrs by WST-1 assay; format: functional, cell-based; settings: dose 10-50 µM, time 24-72 hrs
In short: (§1)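 WST-1 proliferation assay. Compound diluted in DMSO so that 10 μl of stock in 1 ml of cells (40,000 cells/ml) gives the test concentration at 1% DMSO. Cells plated at 4,000/well in duplicate and incubated at 37 °C for 24 h or 72 h. Result given as % of the 1% DMSO control.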

MDA-MB-231 [2] = assay: Antiproliferative activity against human MDA-MB-231cells expressing p53 R280K mutant assessed as inhibition of cell growth at 10 to 50 uM incubated for 24 hrs by WST-1 assay; format: functional, cell-based; settings: dose 10-50 µM; in short: as §1
[3] = Octanol-water partition coefficient, logP of the compound by HPLC-MS analysis; format: physicochemical; settings: for logP: 18 h
In short: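 Compound (10 µL of 10 mM DMSO stock) added to 0.5 mL octanol plus 0.5 mL sodium phosphate buffer pH 7.4. Stirred 18 h, centrifuged 2 h at 3600 rpm. Concentration in each phase measured by LC-MS on a C18 column.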

MCF7 [4] = assay: Antiproliferative activity against human MCF7 cells expressing WT p53 assessed as inhibition of cell growth at 10 to 50 uM incubated for 24 to 72 hrs by WST-1 assay; format: functional, cell-based; settings: dose 10-50 µM, time 24-72 hrs; in short: as §1
MCF7 [5] = assay: Induction of apoptosis in human MCF-7 cells expressing wild type p53 assessed increase in number of Annexin-V stained cells at 6 to 12 uM incubated for 24 hrs by AnnexinV-FITC and PI staining based flow cytometry; format: functional, cell-based; settings: dose 6-12 µM
In short: (§2)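 24 h treatment, DMSO control. Cells scraped, washed in PBS, then given fluorochrome-conjugated Annexin V for 15 min at RT in the dark, followed by PI (0.1 µg/ml) in binding buffer. Read by flow cytometry on LSRFortessa. Annexin V-positive cells expressed relative to the DMSO control.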

MDA-MB-231 [6] = assay: Antiproliferative activity against human MDA-MB-231 cells expressing p53 R280K mutant assessed as inhibition of cell growth incubated for 24 hrs by WST-1 assay; format: functional, cell-based; settings: MDA-MB-231, 24 h
In short: (§3)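 WST-1 proliferation assay. Compound diluted in DMSO and added to cells at 1% DMSO final. 4,000 cells/well in duplicate; DMSO-only wells as control, cell-free medium wells for background.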

MDA-MB-468 [7] = assay: Downregulation of p53 R273H mutant expression in human MDA-MB-468 cells at 6 to 12 uM measured after 24 hrs by immunoblot analysis; format: functional, cell-based; settings: dose 6-12 µM
In short: (§4)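 24 h exposure to 6 or 12 μM, DMSO control. Lysis in Tris pH 8.0/NaCl/glycerol/NP-40/EDTA buffer with protease inhibitors. 20 µg (MDA-MB-231, MDA-MB-468) or 50 µg (MCF-7) of lysate run on 4-12% SDS-PAGE. Blot probed with p53 DO-1, GAPDH used for reprobe/loading. Triplicate experiments.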

MDA-MB-231 [8] = assay: Induction of apoptosis in human MDA-MB-231 cells expressing p53 R280K mutant assessed fold increase in number of Annexin-V stained cells at 6 to 12 uM incubated for 24 hrs by AnnexinV-FITC and PI staining based flow cytometry relative to control; format: functional; settings: dose 6-12 µM; in short: as §2
MDA-MB-231 [9] = assay: Downregulation of p53 R280K mutant expression in human MDA-MB-231 cells at 6 to 12 uM measured after 24 hrs by immunoblot analysis; settings: dose 6-12 µM
MDA-MB-231 [10] = assay: Antiproliferative activity against human MDA-MB-231 cells expressing p53 R280K mutant assessed as inhibition of cell growth incubated for 72 hrs by WST-1 assay; format: functional, cell-based; settings: MDA-MB-231, 72 h; in short: as §3
MCF7 [11] = assay: Downregulation of p53 expression in human MCF7 cells at 6 to 12 uM measured after 24 hrs by immunoblot analysis; format: functional, cell-based; settings: dose 6-12 µM; in short: as §4
MDA-MB-468 [12] = assay: Induction of apoptosis in human MDA-MB-468 cells expressing p53 R273H mutant assessed fold increase in number of Annexin-V stained cells at 6 to 12 uM incubated for 24 hrs by AnnexinV-FITC and PI staining based flow cytometry relative to control; format: functional; settings: dose 6-12 µM; in short: as §2
MDA-MB-468 [13] = assay: Induction of apoptosis in human MDA-MB-468 cells expressing p53 R273H mutant assessed as increase in level of cleaved PARP1 level at 6 to 12 uM measured after 24 hrs by western blotting analysis; format: functional, cell-based; settings: dose 6-12 µM
In short: (§5)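 Cells treated with DMSO or compound at 6 or 12 µM for 24 h, then lysed in Tris-Cl pH 8.0/NaCl/glycerol/NP-40/EDTA buffer with protease inhibitors. 100 µg lysate resolved on 4-12% SDS-PAGE and blotted to PVDF. Probed with anti-PARP or anti-caspase 3, then HRP secondary and ECL. GAPDH reprobe as control.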

MCF7 [14] = assay: Upregulation of p53 expression in human MCF7 cells at 6 to 12 uM measured after 24 hrs by immunoblot analysis; format: functional, cell-based; settings: dose 6-12 µM
In short: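 Cells treated with DMSO or compound at 6 or 12 µM for 24 h and lysed. 50 µg MCF-7 lysate resolved by SDS-PAGE and probed with p53 DO-1 antibody. Reprobed with anti-GAPDH as loading control. Run in triplicate.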

MDA-MB-231 [15] = assay: Induction of apoptosis in human MDA-MB-231 cells expressing p53 R280K mutant assessed as decrease in level of uncleaved caspase 3 level at 6 to 12 uM measured after 24 hrs by western blotting analysis; format: functional, cell-based; settings: dose 6-12 µM; in short: as §5
MDA-MB-468 [16] = assay: Induction of apoptosis in human MDA-MB-468 cells expressing p53 R273H mutant assessed as decrease in level of uncleaved caspase 3 level at 6 to 12 uM measured after 24 hrs by western blotting analysis; format: functional, cell-based; settings: dose 6-12 µM; in short: as §5
MCF7 [17] = assay: Induction of apoptosis in human MCF7 cells expressing wild type p53 assessed as decrease in level of uncleaved PARP1 level at 6 to 12 uM measured after 24 hrs by western blotting analysis; format: functional, cell-based; settings: dose 6-12 µM; in short: as §5
MCF7 [18] = assay: Induction of apoptosis in human MCF7 cells expressing wild type p53 assessed as increase in cleaved PARP1 level at 6 to 12 uM measured after 24 hrs by western blotting analysis; format: functional, cell-based; settings: dose 6-12 µM; in short: as §5
MDA-MB-231 [19] = assay: Induction of apoptosis in human MDA-MB-231 cells expressing p53 R280K mutant assessed as increase in level of cleaved PARP1 level at 6 to 12 uM measured after 24 hrs by western blotting analysis; format: functional, cell-based; settings: dose 6-12 µM; in short: as §5
MDA-MB-231 [20] = assay: Antiproliferative activity against human MDA-MB-231 cells expressing p53 R280K mutant assessed as inhibition of cell growth at 24 to 48 uM incubated for 72 hrs by WST-1 assay; format: functional; settings: dose 24-48 µM; in short: as §1
MDA-MB-468 [21] = assay: Antiproliferative activity against human MDA-MB-468 cells expressing p53 R273H mutant assessed as inhibition of cell growth at 10 to 50 uM incubated for 24 to 72 hrs by WST-1 assay; format: functional, cell-based; settings: dose 10-50 µM, time 24-72 hrs; in short: as §1
MDA-MB-231 [22] = assay: Induction of apoptosis in human MDA-MB-231 cells expressing p53 R280K mutant assessed increase in number of Annexin-V stained cells at 6 to 12 uM incubated for 24 hrs by AnnexinV-FITC and PI staining based flow cytometry; format: functional, cell-based; settings: dose 6-12 µM; in short: as §2
MDA-MB-468 [23] = assay: Induction of apoptosis in human MDA-MB-468 cells expressing p53 R273H mutant assessed increase in number of Annexin-V stained cells at 6 to 12 uM incubated for 24 hrs by AnnexinV-FITC and PI staining based flow cytometry; format: functional, cell-based; settings: dose 6-12 µM; in short: as §2

S=C=NC1C2CC3CC(C2)CC1C3 (stereo not drawn)
Activity (MDA-MB-231 [1]): inactive

S=C=Nc1ccc(C23CC4CC(CC(C4)C2)C3)cc1
Activity (MDA-MB-231 [2]): Dose-Dependent Effect
logP [3]: 6.34

CC(N=C=S)C12CC3CC(CC(C3)C1)C2 (stereo not drawn)
Activity (MDA-MB-231 [1]): inactive

S=C=NCCC12CC3CC(CC(C3)C1)C2
Activity (MCF7 [4]): inactive
Activity (MCF7 [5]): inactive
IC50 (MDA-MB-231 [6]): 24 µM
inhibition (MDA-MB-468 [7]): Active
Activity (MDA-MB-231 [2]): Dose-Dependent Effect
fold change (FC) (MDA-MB-231 [8]): 2
p53 R280K downregulation (active/not active) (MDA-MB-231 [9]): Active
IC50 (MDA-MB-231 [10]): 12 µM
inhibition (MCF7 [11]): inactive
fold change (FC) (MDA-MB-468 [12]): 2

S=C=NCCc1ccccc1
Activity (MCF7 [4]): Active
Activity (MDA-MB-468 [13]): Active
Activity (MCF7 [14]): Active
inhibition (MDA-MB-468 [7]): Active
Activity (MDA-MB-231 [1]): Active
Activity (MDA-MB-231 [15]): Active
p53 R280K downregulation (active/not active) (MDA-MB-231 [9]): Active
Activity (MDA-MB-468 [16]): Active
Activity (MCF7 [17]): Active
Activity (MCF7 [18]): Active
Activity (MDA-MB-231 [19]): Active

S=C=NCC12CC3CC(CC(C3)C1)C2
Activity (MCF7 [4]): Active
Activity (MCF7 [5]): inactive
IC50 (MDA-MB-231 [6]): 24 µM
inhibition (MDA-MB-468 [7]): Active
Activity (MDA-MB-231 [2]): Dose-Dependent Effect
fold change (FC) (MDA-MB-231 [8]): 2
p53 R280K downregulation (active/not active) (MDA-MB-231 [9]): Active
inhibition (INH) (MDA-MB-231 [20]): 50%
inhibition (MCF7 [11]): inactive
fold change (FC) (MDA-MB-468 [12]): 2

O=C1CNC(=S)N1CCC12CC3CC(CC(C3)C1)C2
Activity (MCF7 [4]): inactive
Activity (MCF7 [5]): inactive
inhibition (MDA-MB-468 [7]): inactive
Activity (MDA-MB-231 [1]): inactive
logP at 18 h [3]: 3.73
Activity (MDA-MB-468 [21]): inactive
p53 R280K downregulation (active/not active) (MDA-MB-231 [9]): inactive
Activity (MDA-MB-231 [22]): inactive
Activity (MDA-MB-468 [23]): inactive
inhibition (MCF7 [11]): inactive

S=C=NCCOC12CC3CC(CC(C3)C1)C2
Activity (MDA-MB-231 [1]): inactive
logP at 18 h [3]: 3.73

C1C2CC3CC1CC(C2)C3
Activity (MCF7 [4]): inactive
Activity (MDA-MB-231 [1]): inactive
Activity (MDA-MB-468 [21]): inactive

S=C=NC12CC3CC(CC(C3)C1)C2
Activity (MCF7 [5]): inactive
inhibition (MDA-MB-468 [7]): inactive
Activity (MDA-MB-231 [1]): inactive
p53 R280K downregulation (active/not active) (MDA-MB-231 [9]): inactive
Activity (MDA-MB-231 [22]): inactive
Activity (MDA-MB-468 [23]): inactive
inhibition (MCF7 [11]): inactive

CCCC(CN=C=S)C1C2CC3CC(C2)CC1C3 (stereo not drawn)
Activity (MDA-MB-231 [1]): inactive
logP [3]: 6.77

CC(C)(COC12CC3CC(CC(C3)C1)C2)N=C=S
Activity (MDA-MB-231 [1]): inactive

O=C(CC12CC3CC(CC(C3)C1)C2)N=C=S
Activity (MDA-MB-231 [1]): inactive
logP [3]: 3.73

CC12CC3CC(C)(C1)CC(N=C=S)(C3)C2
Activity (MDA-MB-231 [1]): inactive
